The source made the active and inactive calls. No cut-off for these calls is given here.
Tests used:
[1] = Inhibition of H+/K+ ATPase in hog gastric mucosa by malachite green based competitive binding assay; format: tissue-based, Sus scrofa
In short: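 Hog gastric mucosa H+/K+-ATPase, isolated enzyme; competitive binding assay run at pH 7.4; pIC50 reported as geometric mean of 4-5 measurements.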

[2] = tested on: Gastric gland; assay: Inhibition of acid secretion in New Zealand White rabbit intact gastric glands assessed as [14C]dimethylaminopyridine accumulation by radioactivity; format: functional, tissue-based; settings: Oryctolagus cuniculus
In short: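 Gastric glands isolated intact from New Zealand rabbits; cellular activity read as reduced accumulation of the weak base 14C-dimethylaminopyridine; pIC50 given as geometric mean of 4-5 determinations.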

[3] = tested on: Rattus norvegicus; assay: Inhibition of pentagastrin-stimulated acid secretion in intraduodenally dosed perfused Sprague-Dawley rat Ghosh Schild model; format: functional; settings: intraduodenal
[4] = Octanol/aqueous KCl distribution coefficient, log D at pH 7.4 by potentiometric titration; format: physicochemical
In short: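 Octanol/aqueous KCl distribution coefficient from potentiometric titrations across pH 2.0-11.0 at 25 °C.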

[5] = Partition coefficient, log D by HPLC; format: physicochemical; settings: octanol/water
In short: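 logD by reversed-phase HPLC at 37 °C, calibrated with seven reference substances of known logD.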

[6] = Dissociation constant, pKa at pH 2.0 to 11.0 by potentiometric cosolvent titration; format: physicochemical
[7] = molecular target: hERG (KCNH2) (Homo sapiens, UniProt Q12809); assay: Inhibition of human ERG expressed in CHO-K1 cells at 10 uM by whole-cell patch clamp technique; format: cell-based; settings: CHO-K1 cells that express human ERG
In short: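 CHO-K1 cells stably transfected with hERG; whole-cell patch clamp recording of tail currents with test compound at 10 μM, three cells per compound; relative block of tail current amplitude given as arithmetic mean.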

[8] = tested on: Canis familiaris; assay: Inhibition of pentagastrin-stimulated acid secretion in po dosed Beagle dog fistula model assessed as elevation of intragastric pH; format: functional, organism-based; settings: Canis lupus familiaris
In short: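 Surgically prepared fistula dogs; pentagastrin infused subcutaneously from 1 h after start of pH-metry over 22.5 h; drug or vehicle given orally in capsules 2.5 h after start; intragastric pH recorded continuously for 24 h with combined glass electrode and ambulatory pH meter; duration of pH >5 read from curves.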

Chain of hERG (KCNH2) (Q12809 whole entry): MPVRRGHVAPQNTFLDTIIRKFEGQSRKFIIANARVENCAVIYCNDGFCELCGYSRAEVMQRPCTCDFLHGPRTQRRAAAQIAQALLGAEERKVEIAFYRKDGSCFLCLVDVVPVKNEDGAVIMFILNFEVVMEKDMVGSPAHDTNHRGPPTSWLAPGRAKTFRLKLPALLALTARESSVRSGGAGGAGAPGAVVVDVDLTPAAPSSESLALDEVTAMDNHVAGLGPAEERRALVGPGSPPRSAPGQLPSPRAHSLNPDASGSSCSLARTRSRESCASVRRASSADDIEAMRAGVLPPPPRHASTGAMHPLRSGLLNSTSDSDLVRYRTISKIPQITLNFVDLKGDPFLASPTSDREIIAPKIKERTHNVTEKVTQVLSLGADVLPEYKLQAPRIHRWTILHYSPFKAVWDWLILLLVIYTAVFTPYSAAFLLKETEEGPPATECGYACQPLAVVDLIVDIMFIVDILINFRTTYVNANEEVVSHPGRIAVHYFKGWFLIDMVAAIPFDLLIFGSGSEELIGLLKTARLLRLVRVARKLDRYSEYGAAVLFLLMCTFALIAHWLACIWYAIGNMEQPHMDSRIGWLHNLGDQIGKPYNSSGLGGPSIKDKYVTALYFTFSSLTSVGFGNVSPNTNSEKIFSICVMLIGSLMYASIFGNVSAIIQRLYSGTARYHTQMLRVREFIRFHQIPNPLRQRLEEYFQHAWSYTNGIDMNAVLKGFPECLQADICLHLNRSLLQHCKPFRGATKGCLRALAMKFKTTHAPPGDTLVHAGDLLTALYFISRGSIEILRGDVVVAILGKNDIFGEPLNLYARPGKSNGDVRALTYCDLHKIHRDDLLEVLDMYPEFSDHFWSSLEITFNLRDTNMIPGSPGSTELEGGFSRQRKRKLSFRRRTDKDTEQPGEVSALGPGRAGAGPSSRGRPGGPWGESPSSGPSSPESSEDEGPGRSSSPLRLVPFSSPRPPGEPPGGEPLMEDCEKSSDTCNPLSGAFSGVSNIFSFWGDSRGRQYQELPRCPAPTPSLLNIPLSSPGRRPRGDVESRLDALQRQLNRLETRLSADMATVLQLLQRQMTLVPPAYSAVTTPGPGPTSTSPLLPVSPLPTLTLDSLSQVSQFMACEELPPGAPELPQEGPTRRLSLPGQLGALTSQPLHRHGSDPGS

Row | Structure (SMILES) | pIC50 [1] | IC50 [2] [nM] | ED50 [3] [µmol/kg] | logD [4] | logD [5] | pKa ([6]; read-out: pKa) | inhibition at 10 µM [7] [%] | pKa [6] | Activity [8]
1 | Cc1sccc1[C@@H]1CCc2c(C(=O)N(C)C)cc3c(nc(C)n3C)c2O1 | 6.3 | 1000 | 0.3 | 2.32 | 2.7 | 5.66 | 18 |  | 
2 | Cc1ccccc1[C@@H]1CCc2c(C(=O)NC3CC3)cc3c(nc(C)n3C)c2O1 | 4.9 | 794 | 0.3 |  | 3 |  | 43 | 5.68 | 
3 | COC1CN(C(=O)c2cc3c(nc(C)n3C)c3c2CC[C@@H](c2ccc(Cl)cc2C)O3)C1 | 5.4 | 501 | 0.4 | 3.42 | 3.2 | 5.48 | 95 |  | 
4 | Cc1nc2c3c(c(C(=O)N(C)C)cc2n1C)CC[C@@H](c1ccc2ccccc2c1)O3 | 4.1 | 63100 | 3 | 3.37 | 3.2 | 5.57 | 65 |  | 
5 | Cc1nnc(-c2cc3c(nc(C)n3C)c3c2CC[C@@H](c2ccccc2C)O3)o1 | 4.6 | 5010 | 0.6 |  | 3.3 |  | 27 | 5.17 | 
6 | CCCNC(=O)c1cc2c(nc(C)n2C)c2c1CC[C@@H](c1ccccc1C)O2 | 4.7 | 631 | < 0.3 |  | 3.2 |  | 66 | 5.63 | 
7 | Cc1ccccc1[C@@H]1CCc2c(C(=O)N(C)C)cc3c(nc(C4CC4)n3C)c2O1 |  |  | 0.1 | 2.84 | 3.3 | 5.28 | 6 |  | inactive
8 | CON(C)C(=O)c1cc2c(nc(C)n2C)c2c1CC[C@@H](c1ccccc1C)O2 | 5.4 | 1260 | 0.15 |  | 2.9 |  | 13 | 5.49 | 
9 | Cc1ccccc1[C@@H]1CCc2c(C(=O)NCC3CC3)cc3c(nc(C)n3C)c2O1 | 4.7 | 501 | < 0.3 |  | 3.3 |  | 90 | 5.76 | 
10 | COCc1ccccc1[C@@H]1CCc2c(C(=O)N(C)C)cc3c(nc(C)n3C)c2O1 | 4.7 | 15800 | 1.6 | 1.9 | 2.6 | 5.61 | 7 |  | 
11 | Cc1ccccc1[C@@H]1CCc2c(C(=O)N3CCCC3)cc3c(nc(C)n3C)c2O1 | 5.4 | 794 | 0.7 |  | 3.1 |  | 43 | 5.7 | 
12 | CCCOC1CN(C(=O)c2cc3c(nc(C)n3C)c3c2CC[C@@H](c2ccccc2C)O3)C1 | 4.9 | 1260 | 0.2 |  | 3.3 |  | 94 | 5.62 | 
13 | Cc1nc2c3c(c(C(=O)N(C)C)cc2n1C)CC[C@@H](c1ccccc1Cl)O3 |  | 1580 | 0.4 | 2.86 | 3 | 5.45 | 13 |  | 
14 | C#CCNC(=O)c1cc2c(nc(C)n2C)c2c1CC[C@@H](c1ccccc1C)O2 | 4.7 | 2000 | 0.3 |  | 3.1 |  | 83 | 5.58 | 
15 | CCc1ccccc1[C@@H]1CCc2c(C(=O)N(C)C)cc3c(nc(C)n3C)c2O1 | 5.4 | 1260 | 0.5 |  | 3 |  | 11 |  | inactive
16 | Cc1nc2c3c(c(C(=O)N(C)C)cc2n1C)CC[C@@H](c1ccc(F)cc1)O3 | 5.3 | 1000 | 0.1 | 2.36 | 2.7 | 5.65 | 28 |  | 
17 | Cc1ccccc1[C@@H]1CCc2c(C(=O)N(C)C)cn3c(C)c(C)nc3c2O1 |  |  |  |  |  | 7.15 |  |  | 
18 | CC(=O)CNC(=O)c1cc2c(nc(C)n2C)c2c1CC[C@@H](c1ccccc1C)O2 | 4.6 | 1000 | 0.3 |  | 2.8 |  | 63 | 5.62 | inactive
19 | Cc1nc2c3c(c(C(=O)N(C)C)cc2n1C)CC[C@@H](c1ccccc1C1CC1)O3 | 4.8 | 3160 | 1.5 | 3.18 | 3.1 | 5.63 | 18 |  | 
20 | Cc1nc2c3c(c(C(=O)N(C)C)cc2[nH]1)CC[C@@H](c1ccccc1C)O3 | 5.59 | 1950 | 0.5 | 2.82 | 2.8 | 5.66 | 11 |  | 
21 | Cc1ccccc1[C@@H]1CCc2c(C(=O)N3CC(F)C3)cc3c(nc(C)n3C)c2O1 | 5 | 1000 | 0.3 |  | 3 |  | 28 | 5.54 | 
22 | COC1CN(C(=O)c2cc3c(nc(C)n3C)c3c2CC[C@@H](c2ccccc2C)O3)C1 | 5.2 | 631 | 0.3 |  | 2.9 |  | 18 | 5.66 | Active
23 | Cc1cc(Cl)ccc1[C@@H]1CCc2c(C(=O)N3CCC3)cc3c(nc(C)n3C)c2O1 | 5.2 | 398 | 0.15 | 3.43 | 3.2 | 5.49 | 48 |  | 
24 | COCc1cc2c(nc(C)n2C)c2c1CC[C@@H](c1ccccc1C)O2 | 5.1 | 1000 | 0.5 |  | 3.4 |  | 34 | 6.24 | 
25 | Cc1nc2c3c(c(C(=O)N(C)C)cc2n1C)CC[C@@H](c1ccc(Cl)cc1Cl)O3 | 6 | 398 | 0.3 | 3.66 | 3.3 | 5.36 | 59 |  | 
26 | Cc1ccccc1[C@@H]1CCc2c(C(=O)N3CC(F)(F)C3)cc3c(nc(C)n3C)c2O1 | 4.7 | 3980 | 0.3 |  | 3.3 |  | 28 | 5.36 | 
27 | Cc1nc2c3c(c(C(=O)N(C)C)cc2n1C)CC[C@@H](c1ccccc1F)O3 | 4.9 | 1580 | 0.5 | 2.41 | 2.7 | 5.55 | 9 |  | 
28 | CCNC(=O)c1cc2c(nc(C)n2C)c2c1CC[C@@H](c1ccccc1C)O2 | 4.9 | 1000 | 0.12 |  | 2.9 |  | 24 | 5.71 | 

— ChEMBL document CHEMBL1158548, “Tetrahydrochromenoimidazoles as potassium-competitive acid blockers (P-CABs): structure-activity relationship of their antisecretory properties and their affinity toward the hERG channel” (J Med Chem, 2010)
